Reference: ChEMBL document CHEMBL2440006, “Mastering tricyclic ring systems for desirable functional cannabinoid activity” (Eur J Med Chem, 2013)

Columns and labels:
[1] = biological target: Cannabinoid receptor 1 (Homo sapiens) (UniProt P21554); assay: Induction of human CB1 receptor internalization expressed in HEK293 cells at 10 uM relative to CP55940; assay type: cell-based
Procedure, shortened: (§1)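 Cells stably expressing human CB1 or human CB2 receptors, exposed to test compound alone. […] Mean of two determinations.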

Cannabinoid receptor 2 [2] = biological target: T1, Cannabinoid receptor 2 (Homo sapiens, UniProt P34972); assay: Induction of human CB2 receptor internalization expressed in HEK293 cells at 10 uM relative to CP55940; assay type: cell-based; procedure, shortened: as §1
T1 sequence (P34972 whole entry): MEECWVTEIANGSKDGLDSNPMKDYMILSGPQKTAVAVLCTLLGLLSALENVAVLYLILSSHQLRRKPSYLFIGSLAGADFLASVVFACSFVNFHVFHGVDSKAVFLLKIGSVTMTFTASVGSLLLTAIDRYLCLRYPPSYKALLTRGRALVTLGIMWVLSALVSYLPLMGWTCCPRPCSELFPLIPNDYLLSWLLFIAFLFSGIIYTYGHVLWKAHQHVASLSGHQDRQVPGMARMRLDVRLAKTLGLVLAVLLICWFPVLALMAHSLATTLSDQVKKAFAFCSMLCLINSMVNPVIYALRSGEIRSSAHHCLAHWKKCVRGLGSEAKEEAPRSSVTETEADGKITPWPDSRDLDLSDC

Cannabinoid receptor 1 = Cannabinoid receptor 1 (Rattus norvegicus, UniProt P20272); assay: Displacement of [3H]-CP55940 from CB1 receptor in rat brain homogenate after 1.5 hrs by microbeta liquid scintillation counting analysis; assay type: tissue-based
Chain of Cannabinoid receptor 1 (P20272 whole entry): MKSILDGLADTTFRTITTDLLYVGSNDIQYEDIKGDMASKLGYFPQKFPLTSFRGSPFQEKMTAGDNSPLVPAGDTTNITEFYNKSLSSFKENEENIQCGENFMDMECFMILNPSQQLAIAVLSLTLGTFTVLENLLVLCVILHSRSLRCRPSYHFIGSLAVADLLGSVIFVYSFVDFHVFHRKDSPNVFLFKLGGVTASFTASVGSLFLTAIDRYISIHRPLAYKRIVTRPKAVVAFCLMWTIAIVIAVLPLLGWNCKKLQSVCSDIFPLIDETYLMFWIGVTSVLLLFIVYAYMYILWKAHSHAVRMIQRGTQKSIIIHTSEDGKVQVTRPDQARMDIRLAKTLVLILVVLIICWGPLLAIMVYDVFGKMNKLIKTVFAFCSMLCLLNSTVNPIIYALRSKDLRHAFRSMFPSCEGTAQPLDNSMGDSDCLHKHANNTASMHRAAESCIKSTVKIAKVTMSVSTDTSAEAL
Procedure, shortened: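 Membranes from rat brain homogenate (CB1) or HEK293 cells expressing human CB2. […] GF/B filtration, then scintillation counting. […] IC50 by three-parameter logistic fit, Ki by Cheng-Prusoff. Three experiments in triplicate.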

[3] = Selectivity ratio of Ki for rat CB1 receptor to Ki for human CB2 receptor
Cannabinoid receptor 2 [4] = biological target: T1, Cannabinoid receptor 2; assay: Displacement of [3H]-CP55940 from human CB2 receptor expressed in HEK293 cells after 1.5 hrs by microbeta liquid scintillation counting analysis; assay type: cell-based
Procedure, shortened: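 Membranes from rat brain homogenate (CB1) or HEK293 cells expressing human CB2. GF/B filtration, then scintillation counting. IC50 by three-parameter logistic fit, Ki by Cheng-Prusoff. Three experiments in triplicate.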

[5] = biological target: Cannabinoid receptor 1 (Homo sapiens) (UniProt P21554); assay: Agonist activity at human recombinant CB1 receptor expressed in CHO cells after 1 hr by [35S]GTPgammaS binding assay relative to CP55940; assay type: functional, cell-based
Procedure, shortened: (§2)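 Membranes from CHO cells expressing hCB1 or hCB2, preincubated at least 15 min on ice with 30 μM GDP solution. GTP-γ-[35S] with WGA-PVT SPA beads. Eight concentrations, 0.001–10 μM, in duplicate. Incubated 1 h at room temperature, centrifuged, then a further 1 h before counting. […] Mean of two determinations.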

Cannabinoid receptor 2 [6] = biological target: T1, Cannabinoid receptor 2; assay: Partial agonist activity at human recombinant CB2 receptor expressed in CHO cells after 1 hr by [35S]GTPgammaS binding assay relative to CP55940; assay type: functional, cell-based; procedure, shortened: as §2

Chain of Cannabinoid receptor 1 (Homo sapiens) (P21554 whole entry): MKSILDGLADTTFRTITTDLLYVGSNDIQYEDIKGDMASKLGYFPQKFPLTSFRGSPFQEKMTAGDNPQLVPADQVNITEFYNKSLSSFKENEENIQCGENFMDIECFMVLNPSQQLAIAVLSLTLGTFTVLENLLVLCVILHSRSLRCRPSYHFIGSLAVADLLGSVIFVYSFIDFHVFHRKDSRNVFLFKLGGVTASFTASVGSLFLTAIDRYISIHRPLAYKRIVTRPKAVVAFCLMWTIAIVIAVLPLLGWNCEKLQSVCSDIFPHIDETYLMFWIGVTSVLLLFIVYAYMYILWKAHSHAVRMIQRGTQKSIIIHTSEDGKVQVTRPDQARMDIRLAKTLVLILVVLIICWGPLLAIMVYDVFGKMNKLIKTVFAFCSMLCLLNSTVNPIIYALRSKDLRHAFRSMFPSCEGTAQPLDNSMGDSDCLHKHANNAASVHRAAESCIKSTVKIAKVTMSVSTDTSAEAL

Row | Compound | Activity [1] [%] | Activity (Cannabinoid receptor 2 [2]) [%] | Ki (Cannabinoid receptor 1; read-out: Ki) [nM] | Ratio Ki [3] | Ki (Cannabinoid receptor 2 [4]; read-out: Ki) [nM] | Emax [5] [%] | Emax (Cannabinoid receptor 2 [6]) [%] | Ki (Cannabinoid receptor 1) | Ki (Cannabinoid receptor 2 [4]; hek293)
1 | CCCCCCn1c2ccccc2c2cc(C(=O)N3CCCCC3)ccc21 | 122 | 77 | 241 | 2.51 | 96 |  |  |  | 
2 | O=C(c1ccc2c(c1)c1ccccc1n2CCCCl)N1CCCCC1 | 106 | 111 | 124 | 1.4 | 88 |  |  |  | 
3 | CCCCCn1c2ccccc2c2cc(C(=O)N3CCCCC3)ccc21 | 140 | 118 | 77 | 1.05 | 73 | 73.6 | 30.8 |  | 
4 | O=C(c1ccc2c(c1)c1ccccc1n2Cc1ccccn1)N1CCCCC1 |  |  | 403 | 1.87 | 215 |  |  |  | 
5 | CCCCCn1c2ccccc2c2cc(C(=O)CN3CCCCC3)ccc21 | -20.4 | 103 | 3330 | 3.05 | 1090 |  |  |  | 
6 | CCCCCn1c2ccccc2c2cc(C(=O)NCCc3ccc(Cl)cc3)ccc21 |  |  |  |  |  |  |  | Not Active | 
7 | CCCCCn1c2ccccc2c2cc(C(=O)N3CCCCC3)ncc21 | 128 | 101 | 136 | 3.86 | 35.3 |  |  |  | 
8 | O=C(c1ccc2c(c1)c1ccccc1n2CCCN1CCS(=O)(=O)CC1)N1CCCCC1 |  |  | 2380 | 9.54 | 249 |  |  |  | 
9 | CCCCCn1c2ccccc2c2cc(C(=O)N3CCN(C)CC3)ccc21 | 84.7 | 43.9 | 123 | 3.47 | 35.4 |  |  |  | 
10 | CCCCCn1c2ccccc2c2cc(C#N)ccc21 |  |  |  |  |  |  |  | Not Active | Not Active
11 | CCCCCn1c2ccccc2c2cc(C(=O)OCc3ccccn3)ccc21 |  |  | 679 | 0.35 | 1930 |  |  |  | 
12 | CCCCCn1c2ccccc2c2cc(C(=O)N3CCOCC3)ccc21 | 115 | 78.7 | 60 | 0.71 | 84.5 |  |  |  | 
13 | CCOC(=O)CCn1c2ccccc2c2cc(C(=O)N3CCCCC3)ccc21 |  |  | 4980 | 3.79 | 1310 |  |  |  | 
14 | O=C(c1ccc2c(c1)c1ccccc1n2Cc1cccnc1)N1CCCCC1 |  |  | 1020 | 1.71 | 600 |  |  |  | 
15 | O=C(c1ccc2c(c1)c1ccccc1n2CCCN1CCCCC1)N1CCCCC1 |  |  |  |  | 2170 |  |  | Not Active | 
16 | CCCn1c2ccccc2c2cc(C(=O)N3CCCCC3)ccc21 |  |  | 600 | 1.15 | 521 |  |  |  | 
17 | O=C(OCCCn1c2ccccc2c2cc(C(=O)N3CCCCC3)ccc21)N1CCS(=O)(=O)CC1 | 65.6 | 27.9 | 2260 | 30.9 | 73 |  |  |  | 
18 | CCCCCn1c2ccccc2c2cc(C(=O)N(CC)CC)ccc21 | 102 | 53.1 | 105 | 2.03 | 51.8 |  |  |  | 
19 | O=C(c1ccc2c(c1)c1ccccc1n2CC1CCOCC1)N1CCCCC1 | 142 | 86.2 | 19.5 | 0.98 | 20 |  |  |  | 
20 | CCCCCn1c2ccccc2c2cc(C(=O)NCC3CCNCC3)ccc21 |  |  |  |  |  |  |  | Not Active | Not Active
21 | CCCCCn1c2ccccc2c2cc(CN3CCNCC3)ccc21 |  |  |  |  |  |  |  | Not Active | Not Active
22 | O=C(c1ccc2c(c1)c1ccccc1n2CCCl)N1CCCCC1 |  |  | 2360 | 4.55 | 519 |  |  |  | 
23 | CCCCCn1c2ccccc2c2cc(C(=O)N3CCNCC3)ccc21 |  |  |  | 0.1 |  |  |  |  | 
24 | CN(C)CCCn1c2ccccc2c2cc(C(=O)N3CCCCC3)ccc21 |  |  | 2390 | 5.92 | 403 |  |  |  | 
25 | CC(C)(C)OC(=O)NCCCn1c2ccccc2c2cc(C(=O)N3CCCCC3)ccc21 |  |  |  |  | 2690 |  |  | Not Active | 
